Measured values: the EternaBench riboswitch data

Test system: MS2 coat protein
Assay: apparent Kd, MS2 coat protein; higher = weaker binding; RNA-MaP array; FMN 200 µM where present
Outline: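 Green signal from SNAP-549-labelled MS2 coat protein was normalised to red-channel RNA signal and to the median Fmax of control clusters. The protein was titrated from 0.7 or 1.5 nM, doubling to 3 µM, without and then with constant ligand, over designs transcribed by stalled E. coli RNA polymerase on Illumina sequencing-chip clusters, in 100 mM Tris-HCl pH 7.5, 80 mM KCl, 4 mM MgCl2, BSA, DTT, yeast tRNA and Tween-20. The apparent Kd is the median of filtered per-cluster binding-curve fits.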

[1] = designed as: OFF switch for flavin mononucleotide, no ligand
[2] = ligand present: flavin mononucleotide, designed as: OFF switch for flavin mononucleotide
[3] = designed as: ON switch for flavin mononucleotide, no ligand
[4] = ligand present: flavin mononucleotide, designed as: ON switch for flavin mononucleotide

| Sequence | apparent Kd [1] | apparent Kd [2] | apparent Kd [3] | apparent Kd [4] |
| --- | --- | --- | --- | --- |
| ACAAGGCAUGUAGGAUAUCCAUUGCGUCGCGAUGGAGAAGGACAACACACAUGAGGAUCACCCAUGUGAUCACCCAUGUCGUGU | 356 nM | 418 nM | – | – |
| CUGUUACAUGAGGAUCACCCAUGUCAGGAUAUUUCUAUAGCGUCCUGCCGACGCAUAGAAAGAAGGGAUGGUGA | 48.6 nM | 83.8 nM | – | – |
| UCCUUAGCGGUCAGGAUAUACACCCGUUACUCCUUGUAGAAGGGACAUGAGGAUCACCCAUGUACAGUACAUCU | 22.9 nM | 21 nM | – | – |
| GCUAUCGGGUGAGGAUAUAUGAUUGUGAUUAAAAUAGAAGGCAUCUCAGAAGACAUGAGGAUCACCCAUGUAGUUAAGAUGGCC | – | – | 14.6 nM | 11.4 nM |
| AAUUUACAGCUAGGAUAUACAUGAGGAUCACCCAUGUAAUCAUAUGAUGUUAUCAUUGUAUGAGUGUAGAAGGAGCAAAUAAGA | 7.72 nM | 6.34 nM | – | – |
| UGGUACUAGGGAGGAUAUGGGAAGAUACAUGAGGAUCACCCAUGUUUAAGCAUGCCGAGAGGCAACUAGAAGGCCCUAGUACCU | – | – | 357 nM | 18 nM |
| UGGUACUAGGGAGGAUAUGGGAAGAUACAUGAGGAUCACCCAUGUUUAAGAAUGCUGAGAGGCAACUAGAAGGCCCUAGUACCU | – | – | 439 nM | 20.9 nM |
| GCGCUUAUACAGAAGGCCAGAGACAUGAGGAUCACCCAUGUUAGAUUGUGGAGGAUAUGUGUUUUAUUACAGAUAGUUGAGCGC | – | – | 20.5 nM | 6.53 nM |
| ACUCCUCCUGUUAGGAUAUGCAUCGGGCUUCCGCAGCAGAAGGAACAUGAGGAUCACCCAUGUCAAAUAAAAUC | 19.6 nM | 155 nM | – | – |
| AAAUCUUACGAAGGAUAUACAAACAUGAGGAUCACCCAUGUGUGUUUCGUGUAACUGAAAUUCGGGUAGAAGGUCGUAGACAUA | 24.3 nM | 15 nM | – | – |
| UCUGAUUGGUGAGGAUAUACAUAAUUUAUAACUGUAGAAGGCACAAACCUCAAGACAUGAGGAUCACCCAUGUGGUAUUUAGAU | 285 nM | 475 nM | – | – |
| GGAUCGAAUGUGAGGAUAUGCAGGUCCUUGGAUCUGCAGAAGGCACAUGAGGAUCACCCAUGUGACCAAGAUCC | 50 nM | 548 nM | – | – |
| GUAAAUCAUGUAGGAUAUGCAUGGCGAAGCUACGCAGAAGGACAUGAGGAUCACCCAUGUUCUAGCGUCUGAGUUCAGAUGCAA | 19.3 nM | 45.9 nM | – | – |
| AAAAAAAAGGGUGAGGAUAUCGAAAAAAAAACAUGAGGAUCACCCAUGUGAAAAAAAAAAAAAUGCGAGAAGGCACUAAAAAAAAA | – | – | 151 nM | 45.6 nM |
| AAACAUGUCCGAGGAUAUCUGGAAAUAUUUCCAAGAGAAGGCGGACAUGAGGAUCACCCAUGUCUCUCCUCAUCAAAUCCAAGU | 9.36 nM | 73.3 nM | – | – |
| UGAAAUCAUGUAGGAUAUGCAUGGCGAAGCUACGCAGAAGGACAUGAGGAUCACCCAUGUUAUAGCUACCCAGUUUGGUGGCAA | 49.8 nM | 151 nM | – | – |
| ACGGUGGUCACAGGAUAUCCGGCGCGCGUGCCUGGAGAAGGGUGACUCAGAACCACAUGAGGAUCACCCAUGUGCCUUGCCGUA | – | – | 169 nM | 49.2 nM |
| UAUAUAUAGUAAGGAUAUAUAUUUUUUUUUUAAAUAGAAGGUACAGACAUGAGGAUCACCCAUGUUAUAAUAUGGACAUGUGGA | 99 nM | 136 nM | – | – |
| GUUUAGUGAGGAUAUGUGGCGUAGAUCGAGCGCGGUCGGCUACAGAAGGCACAUGAGGAUCACCCAUGUUUCUC | 59.5 nM | 372 nM | – | – |
| ACAUAAAUUCGAGGAUAUCGGUGAUAUAAUUUACGAGAAGGCGAUAAAAGUUAUAAACUUAUAGACAUGAGGAUCACCCAUGUA | – | – | 31 nM | 30.6 nM |
| AAGAAUAGAAAGAUUAAUAUGAAUACAUGAGGAUCACCCAUGUAGGAUAUGCAGCUGAAUCAGCUGCAGAAGGACAAAAUAAAU | 9.15 nM | 9.08 nM | – | – |
| AAUGCCAAUGAAGGAUAUACAAACAUGAGGAUCACCCAUGUGUCUUUCGUGUAAGUGGAAUUCGCGUAGAAGGUCAUUGACAUA | 38.3 nM | 22.3 nM | – | – |
| GCAGCUAAUAUUAUACAUGAGGAUCACCCAUGUUACAUGUGUAAGGAUAUUGAUGUUUAUAUAAACAAGAAGGUACGAAGCUGC | – | – | 20.5 nM | 13.1 nM |
| GUAGCAUUCUGAGGAUAUUCAUAUAAUAAAUAAACAUGAGGAUCACCCAUGUGGCGAAAGCCUUGGGAGAAGGCAGUAUGCUAC | – | – | 660 nM | 42.1 nM |
| AGGAGACAUGAGGAUCACCCAUGUGCACGUGGAGGAGGAUAUGCUAGUAGAAGAUAGAAUGCAGAAGGCCUAAGAA | – | – | 72.9 nM | 84.8 nM |
| UUUAUUAGUUAGAAGGCUUGAUGAAUUACAAUAGACAUGAGGAUCACCCAUGUGUAUUCAUGUCAAGAGGAUAUAGUCAUAUAU | – | – | 13.7 nM | 6.54 nM |
| GCGCACUAAGUGAGGAUAUCGUUUAUUUAUAGGAUCGAGAAGGCACAUGAGGAUCACCCAUGUUAAACGUGCGC | 18.5 nM | 13.9 nM | – | – |
| UGGAUGUAAGAGAAGGAGGACUUCAUGAGGAUCACCCAUGUGUUAGUACUUAGGAUAUUUGACAACAUGAGGAUCACCCAUGUC | – | – | 75.6 nM | 67.8 nM |

| Sequence | apparent Kd [1] | apparent Kd [2] | apparent Kd [3] | apparent Kd [4] |
| --- | --- | --- | --- | --- |
| GGAUUACAUGAGGAUCACCCAUGUGAGGAUAUCGAUGUCCCUAGGAGCGUGCGGGACUCGAGAAGGCACUUGGA | 39.7 nM | 234 nM | – | – |
| UUAUUACGAGGAUAUCGUUUUUAUCACAUGAGGAUCACCCAUGUUGUUUAUGUUUCGUUUCGAGAAGGCGUUUGUU | 27.6 nM | 19.9 nM | – | – |
| UCACGGGACUGAGGAUAUACAUUUAUUAUUUUUGUAGAAGGCAGAAUGUUAGUUUUUUCACUAUACAUGAGGAUCACCCAUGUU | 27.1 nM | 19.9 nM | – | – |
| AAAGGUUGAGGAUAUGCGUGGAAAAAGUGUAUUCAAAAAAAACAUGAGGAUCACCCAUGUAGAAGGCGACCAAA | 93.6 nM | 245 nM | – | – |
| UAAAUUUUAUGAUAUUAUGACAUUAGAAGGCUAUACAUGUUGAUACAUGAGGAUCACCCAUGUAUAGAGGAUAUAGACAAUUAU | 44.1 nM | 100 nM | – | – |
| CUCUUGUGAGGAUAUCAGUAGUAAAAAAAUAAAAUUACUACUGAGAAGGCACAUGAGGAUCACCCAUGUCUUUC | 211 nM | 158 nM | – | – |
| ACAUACUUUCGAGGAUAUCGGUGAUAAUUUUUACGAGAAGGCGAUAAAAGAUAUAAUCUUAUAGACAUGAGGAUCACCCAUGUA | – | – | 30.5 nM | 26.4 nM |
| UUCGUGCAGCUUUGCUGUACGCGUACAUGAGGAUCACCCAUGUAGGAUAUGGUAGGCUUUGCUUACUAGAAGGAUAUAGUGAUC | 153 nM | 221 nM | – | – |
| GUGUCUUGGGAGAAGGCCGAUAGCAAAGCUAUCGGAGGAUAUUCAUACCGGAAACGGACAUGAGGAUCACCCAUGUGGCACAAA | – | – | 1130 nM | 36.8 nM |
| AUCCGGCGUGUAGGAUAUGGAUCCGAUUAGGAUCCAGAAGGACAUGAGGAUCACCCAUGUACAUGUAAACAGUCAUCACCGGAU | 6.59 nM | 14 nM | – | – |
| CCGGCCGCCGUGAGGAUAUGCCCGCGCGCCCGCGGGCAGAAGGCACAUGAGGAUCACCCAUGUCCUGCGGUCCC | 20.1 nM | 119 nM | – | – |
| UUGAUGUCAUCAGGAUAUAGUAUUUAAGACAUAUCUUCUUUCAAACAUGAGGAUCACCCAUGUCGCUAGAAGGGAUUAUUGAUU | 16.8 nM | 13 nM | – | – |
| AUCCGGCGUGUAGGAUAUGGAAAAGAUUAGAAACCAGAAGGACAUGAGGAUCACCCAUGUACAUGUAAACAGUCAUCACCGGAA | 12.2 nM | 35.1 nM | – | – |
| CGUAGGAUCCAGAAGGCAUGAAACAUGAGGAUCACCCAUGUGAAACACAUGAGGAUAUGGAUCCUACGAAAAGUGCGAAAGCAC | – | – | 4.32 nM | 4.48 nM |
| AACAUGUCAGGAUAUGACUAAGGUGCUCGGUUGAGCCCUUAUCAGAAGGGACAUGAGGAUCACCCAUGUUCCGA | 17.8 nM | 21.1 nM | – | – |
| AAUAUUUAUUGAGGAUAUUCAUACACUGUAUACGGAGAAGGCAAUCAAUCAUGAGGACAUGAGGAUCACCCAUGUUGUGACCAU | – | – | 10.7 nM | 9.69 nM |
| GAUUAGUGAGGAUAUAUUUACGAUCCUCAGCUUUAUUCAGGACAUGAGGAUCACCCAUGUAGAAGGCGUUAAUC | 25.8 nM | 34.6 nM | – | – |
| CGCUGUCAUGCAGGAUAUGCAUUGGAUUACAAUGCAGAAGGGCGAUUACAUGAGGAUCACCCAUGUGUAGACAGUGAACAAGAG | – | – | 124 nM | 11.4 nM |
| GUAGCAUACCGAGGAUAUUCGUCCGGAUUACGGACAUGAGGAUCACCCAUGUGGCGAAAGCCUUGGGAGAAGGCGGAAUGCUAC | – | – | 732 nM | 247 nM |
| AUAGCAACAUGAGGAUCACCCAUGUAGGAUAUCGCUAUUGUAAUCAUGAAACAUGAUUACAAUAGCGAGAAGGACAUAUGCUAG | 11.5 nM | 12.2 nM | – | – |
| GUUACACAUGAGGAUCACCCAUGUAAGGAUAUGCUGCGGUCGCGAAAACGUGACUGCAGCAGAAGGUACACAUG | 119 nM | 121 nM | – | – |
| CACGGAUGAUCAGGAUAUGCUAAAGCAGGCUGACAUGAGGAUCACCCAUGUCCCAGAAACUGUGGGCAGAAGGGAUGUAAUGUU | – | – | 49.8 nM | 12.2 nM |
| GUCAGGAAUGUAGGAUAUCGUCAGGAUAACUGGCGAGAAGGACAUGAGGAUCACCCAUGUAAAAUGAAAGAUAAUAAACCUGGC | 19.3 nM | 31.1 nM | – | – |
| AUAAUGCGAGGAUAUACAUGAGGAUCACCCAUGUAAUUCAAUCGGAGAGCCACAUUUCGUAGAAGGUGCAUUAA | 15.7 nM | 21.4 nM | – | – |
| AAGAAGUCAGGAUAUCCAUGGCGGCACUUGCGUGGUGGCGUGGAGAAGGGACAUGAGGAUCACCCAUGUAAAGU | 49 nM | 44.6 nM | – | – |
| GAGAAUACACUCGUCUCCGCUCAACCAGAAGGGCAUGAUAAUAUUACAUGAGGAUCACCCAUGUUGCAGGAUAUGGUGAGCCUC | – | – | 141 nM | 58.9 nM |
| ACGAUGUCAGGAUAUCGAUCACGGGUCUGAAGACACGUGUUUGAGAAGGGACAUGAGGAUCACCCAUGUGUCUC | 122 nM | 314 nM | – | – |
